From ChEMBL document CHEMBL4052823, “Extra Sugar on Vancomycin: New Analogues for Combating Multidrug-Resistant Staphylococcus aureus and Vancomycin-Resistant Enterococci” (J Med Chem, 2018)
In brackets after ≈: the same amount, converted by molar mass. Activity calls are given as the source filed them. The rule behind the calls is not given here.

Legend:
Staphylococcus aureus [1] = experiment: Potency index, ratio of telavancin MIC90 to test compound MIC90 for vancomycin/methicillin-susceptible Staphylococcus aureus Newman […]; type: functional
[2] = AUC (infinity) in CD1 mouse at 5 mg/kg, iv; type: ADME, organism-based; parameters: dose 5 mg/kg, route intravenous, time infinity; conditions: in vivo
How it was run: (§1)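 Fasted male CD-1 mice (18−22 g), 5 mg/kg single dose into the tail vein, 6 per group. Blood sampled at 0.25, 0.75, 2, 4, 8 and 24 h and analysed by UPLC-MS/MS. T1/2, AUClast, AUCINF_obs, CL_obs, MRTINF_obs and VSS_obs were calculated for each animal from its time−concentration curve.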

Enterococcus faecium [3] = experiment: Antibacterial activity against glycopeptide-resistant Enterococcus faecium Efm-HS-06188 vanA after 24 hrs by broth microdilution method; type: functional; conditions: Efm-HS-06188, 24 h
How it was run: (§2)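 Broth microdilution in cation-adjusted Mueller-Hinton II broth. DMSO stocks were diluted in broth and twofold serially from 128 to 0.0625 μg/mL or lower. Each well was inoculated with ~10^5 CFU of exponential-phase bacteria and incubated at 37 °C for 24 h. MIC was the lowest concentration giving complete growth inhibition, read per CLSI. Growth controls contained broth plus DMSO.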

[4] = Volume of distribution at steady state in CD1 mouse at 5 mg/kg, iv; type: ADME, organism-based; conditions: in vivo, read-out: Vdss
How it was run: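 Fasted male CD-1 mice (18−22 g), 5 mg/kg single dose into the tail vein, 6 per group. T1/2, AUClast, AUCINF_obs, CL_obs, MRTINF_obs and VSS_obs were calculated for each animal from its time−concentration curve.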

Staphylococcus aureus [5] = experiment: Antibacterial activity against methicillin-resistant Staphylococcus aureus USA300 LAC infected in BALB/c mouse assessed as mouse survival rate at 7 mg/kg, ip administered as single dose measured after 10 days relative to control; type: functional; conditions: 240 h
How it was run: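 Female BALB/c mice, 6−8 weeks old, were anesthetized with pentobarbital and infected retro-orbitally with ~2.35 × 10^8 CFU of exponential-phase USA300 LAC, 15 per group. A single 7 mg/kg ip dose was given 1 h after infection. Deaths were recorded daily to build survival curves.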

[6] = AUClast in CD1 mouse at 5 mg/kg, iv; type: ADME, organism-based; parameters: dose 5 mg/kg, route intravenous, time 0 - last; conditions: in vivo; how it was run: as §1
Enterococcus faecium [7] = experiment: Antibacterial activity against glycopeptide-resistant Enterococcus faecium Efm-HS-0649 vanA after 24 hrs by broth microdilution method; type: functional; conditions: Efm-HS-0649, 24 h; how it was run: as §2
Staphylococcus aureus [8] = experiment: Antibacterial activity against healthcare-associated methicillin-resistant/vancomycin-intermediate Staphylococcus aureus Mu50 infected in BALB/c mouse assessed as decrease in liver CFU levels at 7 mg/kg, ip administered twice in 24 hrs interval measured after 5 days; type: functional, organism-based
How it was run: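 Female BALB/c mice, 6−8 weeks old, were anesthetized with pentobarbital and infected retro-orbitally with ~3.8 × 10^8 CFU of exponential-phase Mu50, 12 per group. Treatment started 1 h post-infection: 7 mg/kg ip in sterile water, two doses 24 h apart. At day 5 mice were euthanized and liver homogenates plated on TSA for CFU counts. Groups were compared by two-tailed Mann−Whitney test.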

Enterococcus faecium [9] = experiment: Antibacterial activity against glycopeptide-resistant Enterococcus faecium Efm-HS-vb01 vanB after 24 hrs by broth microdilution method; type: functional; conditions: Efm-HS-vb01, 24 h; how it was run: as §2
Enterococcus faecium [10] = experiment: Antibacterial activity against glycopeptide-resistant Enterococcus faecium Efm-HS-0847 vanM after 24 hrs by broth microdilution method; type: functional; conditions: Efm-HS-0847, 24 h; how it was run: as §2
[11] = Clearance in CD1 mouse at 5 mg/kg, iv; type: ADME, organism-based; conditions: in vivo; how it was run: as §1
[12] = Half life in CD1 mouse at 5 mg/kg, iv; type: ADME, organism-based; conditions: in vivo; how it was run: as §1
[13] = MRT (infinity) in CD1 mouse at 5 mg/kg, iv; type: ADME, organism-based; conditions: in vivo; how it was run: as §1
Staphylococcus aureus [14] = experiment: Antibacterial activity against vancomycin/methicillin-susceptible Staphylococcus aureus Newman […] after 24 hrs by broth microdilution method; type: functional
How it was run: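 Broth microdilution in cation-adjusted Mueller-Hinton II broth. […] Each well received ~10^5 CFU of exponential-phase bacteria and was incubated at 37 °C for 24 h. MIC was taken as the lowest concentration giving complete growth inhibition, interpreted per CLSI.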

Blood = experiment: Drug uptake in CD1 mouse blood at 5 mg/kg, iv; type: ADME, organism-based; conditions: in vivo; how it was run: as §1
Enterococcus faecium [15] = experiment: Antibacterial activity against glycopeptide-resistant Enterococcus faecium Efm-HS-08257 vanM after 24 hrs by broth microdilution method; type: functional; conditions: Efm-HS-08257, 24 h; how it was run: as §2
Staphylococcus aureus [16] = experiment: Antibacterial activity against healthcare-associated methicillin-resistant/vancomycin-intermediate Staphylococcus aureus Mu50 after 24 hrs by broth microdilution method; type: functional; conditions: Mu50, 24 h; how it was run: as §2
L02 = experiment: Cytotoxicity against human HL7702 cells assessed as decrease in cell viability at 10 to 100 uM after 72 hrs by CCK8 assay; type: cell-based; conditions: l02, 72 h
How it was run: (§3)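 HK-2 and HL-7702 cells were seeded at ~5000 cells/well, incubated overnight, then exposed to compound at final 10, 50 and 100 μM for 72 h. CCK-8 was added for 1.5 h at 37 °C and OD450 read. Viability was OD treated / OD untreated × 100, with triplicates.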

HK-2 = experiment: Cytotoxicity against human HK2 cells assessed as decrease in cell viability at 10 to 100 uM after 72 hrs by CCK8 assay; type: cell-based; conditions: hk-2, 72 h; how it was run: as §3

For `CN[C@H](CC(C)C)C(=O)N[C@H]1C(=O)N[C@@H](CC(N)=O)C(=O)N[C@H]2C(=O)N[C@H]3C(=O)N[C@H](C(=O)N[C@H](C(=O)O)c4cc(O)c(CN[C@H]5C(O)O[C@H](CO)[C@H](O)[C@@H]5O)c(O)c4-c4cc3ccc4O)[C@H](O)c3ccc(c(Cl)c3)Oc3cc2cc(c3O[C@@H]2O[C@H](CO)[C@@H](O)[C@H](O)[C@H]2O[C@H]2C[C@](C)(NCc3ccc(-c4ccc(Cl)cc4)cc3)[C@H](O)[C@H](C)O2)Oc2ccc(cc2Cl)[C@H]1O` (some centres not stated), the Ratio (Staphylococcus aureus [1]) was 8 - 16, the AUC(0-inf) [2] was 12200 ng·h/mL and the MIC (Enterococcus faecium [3]) was 2 µg/mL (≈ 1.09 µM). The Vd [4] was 1.75 L/kg, the survival at 7 mg/kg (Staphylococcus aureus [5]) was 93.3% and the AUC(0-t) [6] was 12100 ng·h/mL. The MIC (Enterococcus faecium [7]) was 2 µg/mL (≈ 1.09 µM), the Activity (Staphylococcus aureus [8]) was “Active” and the MIC (Enterococcus faecium [9]) was 0.25 µg/mL (≈ 0.136 µM). For the same molecule, the MIC (Enterococcus faecium [10]) was 8 µg/mL (≈ 4.35 µM), the clearance [11] was 7 mL/min/kg and the half-life [12] was 3.81 h. It also gave an MRT inf [13] of 4.18 h, an MIC90 (Staphylococcus aureus [14]) of 0.03 µg/mL (≈ 0.0163 µM) and a Drug uptake (Blood) of over 1 µg/mL. For the same molecule, the MIC (Enterococcus faecium [15]) was 4 µg/mL (≈ 2.17 µM) and the MIC90 (Staphylococcus aureus [16]) was 0.12 µg/mL (≈ 0.0652 µM).
In the case of `CN[C@H](CC(C)C)C(=O)N[C@H]1C(=O)N[C@@H](CC(N)=O)C(=O)N[C@H]2C(=O)N[C@H]3C(=O)N[C@H](C(=O)N[C@H](C(=O)O)c4cc(O)cc(O)c4-c4cc3ccc4O)[C@H](O)c3ccc(c(Cl)c3)Oc3cc2cc(c3O[C@@H]2O[C@H](CO)[C@@H](O)[C@H](O)[C@H]2O[C@H]2C[C@](C)(NCc3ccc(-c4ccc(C(F)(F)F)cc4)cc3)[C@H](O)[C@H](C)O2)Oc2ccc(cc2Cl)[C@H]1O`, the AUC(0-inf) [2] is reported as 67500 ng·h/mL, the Vd [4] is reported as 0.509 L/kg and the AUC(0-t) [6] is reported as 64200 ng·h/mL. The clearance [11] was 1.24 mL/min/kg, the half-life [12] was 6.04 h and the MRT inf [13] was 6.83 h. It also gave a Drug uptake (Blood) of over 1 µg/mL.
With `CN[C@H](CC(C)C)C(=O)N[C@H]1C(=O)N[C@@H](CC(N)=O)C(=O)N[C@H]2C(=O)N[C@H]3C(=O)N[C@H](C(=O)N[C@H](C(=O)O)c4cc(O)c(CNCCO[C@@H]5O[C@H](CO)[C@H](O)[C@H](O)[C@H]5O)c(O)c4-c4cc3ccc4O)[C@H](O)c3ccc(c(Cl)c3)Oc3cc2cc(c3O[C@@H]2O[C@H](CO)[C@@H](O)[C@H](O)[C@H]2O[C@H]2C[C@](C)(NCc3ccc(-c4ccc(Cl)cc4)cc3)[C@H](O)[C@H](C)O2)Oc2ccc(cc2Cl)[C@H]1O` the MIC (Enterococcus faecium [3]) was 2 µg/mL (≈ 1.06 µM), the Activity (L02) was “Non-Toxic” and the MIC (Enterococcus faecium [7]) was 4 µg/mL (≈ 2.12 µM). It also gave an MIC (Enterococcus faecium [9]) of 0.12 µg/mL (≈ 0.0637 µM), an MIC (Enterococcus faecium [10]) of 16 µg/mL (≈ 8.49 µM) and an MIC90 (Staphylococcus aureus [14]) of 0.06 µg/mL (≈ 0.0318 µM). For the same molecule, the Activity (HK-2) was “Non-Toxic”, the MIC (Enterococcus faecium [15]) was 4 µg/mL (≈ 2.12 µM) and the MIC90 (Staphylococcus aureus [16]) was 0.25 µg/mL (≈ 0.133 µM).
For `CN[C@H](CC(C)C)C(=O)N[C@H]1C(=O)N[C@@H](CC(N)=O)C(=O)N[C@H]2C(=O)N[C@H]3C(=O)N[C@H](C(=O)N[C@H](C(=O)O)c4cc(O)c(CNCCO[C@H]5O[C@H](CO)[C@@H](O)[C@H](O)[C@@H]5O)c(O)c4-c4cc3ccc4O)[C@H](O)c3ccc(c(Cl)c3)Oc3cc2cc(c3O[C@@H]2O[C@H](CO)[C@@H](O)[C@H](O)[C@H]2O[C@H]2C[C@](C)(NCc3ccc(-c4ccc(Cl)cc4)cc3)[C@H](O)[C@H](C)O2)Oc2ccc(cc2Cl)[C@H]1O`, the MIC (Enterococcus faecium [3]) was 1 µg/mL (≈ 0.53 µM), the MIC (Enterococcus faecium [7]) was 0.5 µg/mL (≈ 0.265 µM) and the MIC (Enterococcus faecium [9]) was 2 µg/mL (≈ 1.06 µM). The MIC (Enterococcus faecium [10]) was 2 µg/mL (≈ 1.06 µM), the MIC90 (Staphylococcus aureus [14]) was 2 µg/mL (≈ 1.06 µM) and the MIC (Enterococcus faecium [15]) was 0.12 µg/mL (≈ 0.0637 µM). It also gave an MIC90 (Staphylococcus aureus [16]) of 4 µg/mL (≈ 2.12 µM).
With `CCCCCCc1ccc(CN[C@@]2(C)C[C@H](O[C@H]3[C@H](Oc4c5cc6cc4Oc4ccc(cc4Cl)[C@@H](O)[C@@H](NC(=O)[C@@H](CC(C)C)NC)C(=O)N[C@@H](CC(N)=O)C(=O)N[C@H]6C(=O)N[C@H]4C(=O)N[C@H](C(=O)N[C@H](C(=O)O)c6cc(O)c(CN[C@H]7C(O)O[C@H](CO)[C@H](O)[C@@H]7O)c(O)c6-c6cc4ccc6O)[C@H](O)c4ccc(c(Cl)c4)O5)O[C@H](CO)[C@@H](O)[C@@H]3O)O[C@@H](C)[C@H]2O)cc1` (some centres not stated) the MIC (Enterococcus faecium [3]) was 8 µg/mL (≈ 4.41 µM), the MIC (Enterococcus faecium [7]) was 8 µg/mL (≈ 4.41 µM) and the MIC (Enterococcus faecium [9]) was 1 µg/mL (≈ 0.551 µM). It also gave an MIC (Enterococcus faecium [10]) of 32 µg/mL (≈ 17.6 µM), an MIC90 (Staphylococcus aureus [14]) of 0.25 µg/mL (≈ 0.138 µM) and an MIC (Enterococcus faecium [15]) of 16 µg/mL (≈ 8.82 µM). It also gave an MIC90 (Staphylococcus aureus [16]) of 0.5 µg/mL (≈ 0.276 µM).
